Here are results for five molecules from ChEMBL document CHEMBL1828500, “Synthesis and biological evaluation of dihydroindeno and indeno [1,2-e] [1,2,4]triazolo [3,4-b] [1,3,4]thiadiazines as antimicrobial agents” (2011).

Values after ≈ are worked out from the molar mass of the structure shown.

The test system of one experiment is Escherichia coli. The experiment is described as follows: Antibacterial activity against Escherichia coli MTCC 1652 after 24 hrs by agar well diffusion method. It counts as functional. Particulars: MTCC 1652, 24 h. The method, boiled down: (§1)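 MIC by modified agar well diffusion. Two-fold serial dilutions (DMSO stock diluted in sterile distilled water), range 256 to 0.5, placed in wells in triplicate. Agar was pre-seeded with 100 standardized inoculum at 10⁶ cfu/mL. Incubated aerobically at 37 °C for 24 h. MIC taken as lowest concentration giving a clear zone, i.e. complete growth inhibition.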
In turn, `CCCc1nnc2n1N=C1c3cccc(C)c3CC1S2` (stereo not given) yielded an MIC of 64 µg/mL (≈ 225 µM).

`CCCc1nnc2sc3cc4ccccc4c-3nn12`: the MIC was 64 µg/mL (≈ 238 µM).

Consider `CCCc1nnc2sc3cc4c(C)cccc4c-3nn12`, for which inhibition of growth (MIC) required 128 µg/mL (≈ 453 µM).

In turn, `Cc1cccc2c1CC1Sc3nnc(-c4ccccc4)n3N=C21` (stereo not given) displayed an MIC of 128 µg/mL (≈ 402 µM).

Take `Cc1cccc2c3nn4c(C(C)C)nnc4sc-3cc12`: the MIC amounted to 128 µg/mL (≈ 453 µM).

For a further experiment, the system named is Pseudomonas aeruginosa. The experiment is described as follows: Antibacterial activity against Pseudomonas aeruginosa MTCC 741 at 2 mg/ml after 24 hrs by agar well diffusion method. Particulars: MTCC 741, 24 h, read-out: DIZ. It counts as functional. A digest of the protocol:
(§2)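 Cultures adjusted to 0.5 McFarland and left 15 min on agar for adsorption. 8 mm wells bored and loaded with compound at 2.0 mg/mL in DMSO. Incubated 37 °C for 24 h. Growth-inhibition zone diameter (mm) read with a zone scale and reported as the average. DMSO served as negative control and ciprofloxacin as positive control.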
(In agar diffusion tests the substance spreads into inoculated agar from a disc or well.)
As to `CCCc1nnc2n1N=C1c3cccc(C)c3CC1S2` (stereo not given), the zone of inhibition at 2000 µg/mL stood at 17.6 mm.

With `CCCc1nnc2sc3cc4ccccc4c-3nn12`, the zone of inhibition at 2000 µg/mL was found to be 16.3 mm.

Consider `CCCc1nnc2sc3cc4c(C)cccc4c-3nn12`, for which the zone of inhibition at 2000 µg/mL amounted to 14.3 mm.

With `Cc1cccc2c1CC1Sc3nnc(-c4ccccc4)n3N=C21` (stereo not given), the zone of inhibition at 2000 µg/mL was determined as 15.6 mm.

As for `Cc1cccc2c3nn4c(C(C)C)nnc4sc-3cc12`, the zone of inhibition at 2000 µg/mL was 14.6 mm.

Another experiment deals with Staphylococcus aureus. The experiment is described as follows: Antibacterial activity against Staphylococcus aureus MTCC 96 at 2 mg/ml after 24 hrs by agar well diffusion method. The class given is functional. Particulars: MTCC 96, 24 h, read-out: DIZ. The method, boiled down:
as §2
On to `CCCc1nnc2n1N=C1c3cccc(C)c3CC1S2` (stereo not given), for which the zone of inhibition at 2000 µg/mL was 25.3 mm.

Regarding `CCCc1nnc2sc3cc4ccccc4c-3nn12`, the zone of inhibition at 2000 µg/mL was determined as 25.6 mm.

`CCCc1nnc2sc3cc4c(C)cccc4c-3nn12`: the zone of inhibition at 2000 µg/mL was 16.3 mm.

In the case of `Cc1cccc2c1CC1Sc3nnc(-c4ccccc4)n3N=C21` (stereo not given), the zone of inhibition at 2000 µg/mL was found to be 22.3 mm.

Consider `Cc1cccc2c3nn4c(C(C)C)nnc4sc-3cc12`, for which the zone of inhibition at 2000 µg/mL was 17.6 mm.

Another experiment has as its system Aspergillus flavus. The experiment is described as follows: Antifungal activity against Aspergillus flavus assessed as inhibition of mycelial growth at 4 mg/ml after 7 days. The class given is functional. Particulars: 168 h, read-out: GI. A digest of the protocol: (§3)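 Poisoned food method. Molds grown on Sabouraud dextrose agar at 25 °C for 7 days to provide inocula. Molten SDA (45 °C) dosed with compound at 4.0 mg/mL in DMSO, then solidified. 8 mm fungal plugs from colony margins placed centrally. Incubated 25 °C for 7 days, in triplicate. % mycelial growth inhibition calculated from colony diameters versus DMSO control. Fluconazole served as positive control.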
Regarding `CCCc1nnc2n1N=C1c3cccc(C)c3CC1S2` (stereo not given), the inhibition of growth at 4000 µg/mL came to 55.5%.

For the molecule `CCCc1nnc2sc3cc4ccccc4c-3nn12`, the inhibition of growth at 4000 µg/mL came out at 48.8%.

Turning to `CCCc1nnc2sc3cc4c(C)cccc4c-3nn12`, the inhibition of growth at 4000 µg/mL was found to be 65.5%.

On to `Cc1cccc2c1CC1Sc3nnc(-c4ccccc4)n3N=C21` (stereo not given), for which the inhibition of growth at 4000 µg/mL is 58.8%.

Take `Cc1cccc2c3nn4c(C(C)C)nnc4sc-3cc12`: the inhibition of growth at 4000 µg/mL is 61.1%.

Another experiment has as its system Bacillus subtilis. The experiment is described as follows: Antibacterial activity against Bacillus subtilis MTCC 121 after 24 hrs by agar well diffusion method. The class given is functional. Particulars: MTCC 121, 24 h. The method, boiled down:
as §1
`CCCc1nnc2n1N=C1c3cccc(C)c3CC1S2` (stereo not given) displayed an MIC of 32 µg/mL (≈ 113 µM).

Consider `CCCc1nnc2sc3cc4ccccc4c-3nn12`, for which it took 16 µg/mL (≈ 59.6 µM) to inhibit growth (MIC).

`CCCc1nnc2sc3cc4c(C)cccc4c-3nn12` showed an MIC of 64 µg/mL (≈ 227 µM).

In turn, `Cc1cccc2c1CC1Sc3nnc(-c4ccccc4)n3N=C21` (stereo not given) had a minimal inhibitory concentration (MIC) of 32 µg/mL (≈ 101 µM).

Turning to `Cc1cccc2c3nn4c(C(C)C)nnc4sc-3cc12`, the lowest concentration to inhibit growth (MIC) was 64 µg/mL (≈ 227 µM).

A further experiment relates to Staphylococcus aureus. The experiment is described as follows: Antibacterial activity against Staphylococcus aureus MTCC 96 after 24 hrs by agar well diffusion method. The class given is functional. Particulars: MTCC 96, 24 h. The method, boiled down: as §1
Molecule `CCCc1nnc2n1N=C1c3cccc(C)c3CC1S2` (stereo not given) registered an MIC of 16 µg/mL (≈ 56.3 µM).

In turn, `CCCc1nnc2sc3cc4ccccc4c-3nn12` displayed an MIC of 16 µg/mL (≈ 59.6 µM).

`CCCc1nnc2sc3cc4c(C)cccc4c-3nn12`: the MIC was found to be 128 µg/mL (≈ 453 µM).

`Cc1cccc2c1CC1Sc3nnc(-c4ccccc4)n3N=C21` (stereo not given) had an MIC of 32 µg/mL (≈ 101 µM).

In turn, `Cc1cccc2c3nn4c(C(C)C)nnc4sc-3cc12` returned an MIC of 128 µg/mL (≈ 453 µM).

The subject of another experiment is Pseudomonas aeruginosa. The experiment is described as follows: Antibacterial activity against Pseudomonas aeruginosa MTCC 741 after 24 hrs by agar well diffusion method. Particulars: MTCC 741, 24 h. It counts as functional. A digest of the protocol: as §1
For `CCCc1nnc2n1N=C1c3cccc(C)c3CC1S2` (stereo not given), 64 µg/mL (≈ 225 µM) was the least that counted as inhibitory (MIC).

On to `CCCc1nnc2sc3cc4ccccc4c-3nn12`, for which the MIC was determined as 128 µg/mL (≈ 477 µM). Compared with the last molecule, the MIC is about 2-fold higher.

For the molecule `CCCc1nnc2sc3cc4c(C)cccc4c-3nn12`, inhibition of growth (MIC) required 256 µg/mL (≈ 907 µM).

Molecule `Cc1cccc2c1CC1Sc3nnc(-c4ccccc4)n3N=C21` (stereo not given) had an MIC of 128 µg/mL (≈ 402 µM).

The molecule `Cc1cccc2c3nn4c(C(C)C)nnc4sc-3cc12` showed an MIC of 256 µg/mL (≈ 907 µM).

The subject of another experiment is Aspergillus niger. The experiment is described as follows: Antifungal activity against Aspergillus niger assessed as inhibition of mycelial growth at 4 mg/ml after 7 days. It counts as functional. Particulars: 168 h, read-out: GI. The method, boiled down:
as §3
In the case of `CCCc1nnc2n1N=C1c3cccc(C)c3CC1S2` (stereo not given), the inhibition of growth at 4000 µg/mL was 58.8%.

For `CCCc1nnc2sc3cc4ccccc4c-3nn12`, the inhibition of growth at 4000 µg/mL worked out at 51.1%.

`CCCc1nnc2sc3cc4c(C)cccc4c-3nn12`: the inhibition of growth at 4000 µg/mL is 68.8%.

With `Cc1cccc2c1CC1Sc3nnc(-c4ccccc4)n3N=C21` (stereo not given), the inhibition of growth at 4000 µg/mL stood at 55.5%.

As to `Cc1cccc2c3nn4c(C(C)C)nnc4sc-3cc12`, the inhibition of growth at 4000 µg/mL is 65.5%.

The test system of a further experiment is Escherichia coli. The experiment is described as follows: Antibacterial activity against Escherichia coli MTCC 1652 at 2 mg/ml after 24 hrs by agar well diffusion method. The class given is functional. Particulars: MTCC 1652, 24 h, read-out: DIZ. The method, boiled down:
as §2
Take `CCCc1nnc2n1N=C1c3cccc(C)c3CC1S2` (stereo not given): the zone of inhibition at 2000 µg/mL stood at 19.3 mm.

Take `CCCc1nnc2sc3cc4ccccc4c-3nn12`: the zone of inhibition at 2000 µg/mL is 18.6 mm.

As for `CCCc1nnc2sc3cc4c(C)cccc4c-3nn12`, the zone of inhibition at 2000 µg/mL was 15.6 mm.

Take `Cc1cccc2c1CC1Sc3nnc(-c4ccccc4)n3N=C21` (stereo not given): the zone of inhibition at 2000 µg/mL is 17.3 mm.

As for `Cc1cccc2c3nn4c(C(C)C)nnc4sc-3cc12`, the zone of inhibition at 2000 µg/mL amounted to 15 mm.

The next experiment concerns Penicillium sp. The experiment is described as follows: Antifungal activity against Penicillium sp. assessed as inhibition of mycelial growth at 4 mg/ml after 7 days. Particulars: 168 h, read-out: GI. The class given is functional. A digest of the protocol: as §3
In the case of `CCCc1nnc2n1N=C1c3cccc(C)c3CC1S2` (stereo not given), the inhibition of growth at 4000 µg/mL was 61.1%.

For the molecule `CCCc1nnc2sc3cc4ccccc4c-3nn12`, the inhibition of growth at 4000 µg/mL stood at 47.7%.

In the case of `CCCc1nnc2sc3cc4c(C)cccc4c-3nn12`, the inhibition of growth at 4000 µg/mL was 65.5%.

As for `Cc1cccc2c1CC1Sc3nnc(-c4ccccc4)n3N=C21` (stereo not given), the inhibition of growth at 4000 µg/mL worked out at 60%.

Take `Cc1cccc2c3nn4c(C(C)C)nnc4sc-3cc12`: the inhibition of growth at 4000 µg/mL was 63.3%.

In the next experiment the test system is Bacillus subtilis. The experiment is described as follows: Antibacterial activity against Bacillus subtilis MTCC 121 at 2 mg/ml after 24 hrs by agar well diffusion method. The class given is functional. Particulars: MTCC 121, 24 h, read-out: DIZ. A digest of the protocol:
as §2
With `CCCc1nnc2n1N=C1c3cccc(C)c3CC1S2` (stereo not given), the zone of inhibition at 2000 µg/mL came to 21.6 mm.

With `CCCc1nnc2sc3cc4ccccc4c-3nn12`, the zone of inhibition at 2000 µg/mL turned out to be 24.3 mm.

Take `CCCc1nnc2sc3cc4c(C)cccc4c-3nn12`: the zone of inhibition at 2000 µg/mL is 18.6 mm.

As to `Cc1cccc2c1CC1Sc3nnc(-c4ccccc4)n3N=C21` (stereo not given), the zone of inhibition at 2000 µg/mL stood at 21.6 mm.

As for `Cc1cccc2c3nn4c(C(C)C)nnc4sc-3cc12`, the zone of inhibition at 2000 µg/mL stood at 19.3 mm.

For orientation: MIC means the lowest concentration that inhibits growth of the organism.
